Data: ChEMBL document CHEMBL2163221, “Discovery of a potential anti-ischemic stroke agent: 3-pentylbenzo[c]thiophen-1(3H)-one” (J Med Chem, 2012)
Active and inactive are the calls of the source. The rule behind the calls is not given here.

Columns and labels:
Platelet [1] = test: Inhibition of arachidonic acid-induced platelet aggregation in rabbit platelet rich plasma by Born's turbidimetric method; type: functional; settings: Oryctolagus cuniculus
In short: (§1)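 Rabbit carotid blood in 3.8% sodium citrate (9:1); PRP by 500g spin for 10 min, PPP by a further 3000g spin for 10 min. PRP was preincubated in duplicate for 5 min at 37 °C with vehicle or agent (0.1, 0.2, 0.4, 0.8, 1.6 mM). Aggregation was triggered by ADP (10 μM final) or AA (1 mM), and maximal light transmission was read within 5 min, within 3 h of collection. Inhibition % = 100 × (1 − treated/control); IC50 was calculated.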

Platelet [2] = test: Inhibition of adenosine diphosphate-induced platelet aggregation in rabbit platelet rich plasma by Born's turbidimetric method; type: functional; settings: Oryctolagus cuniculus; in short: as §1
Rattus norvegicus [3] = test: Antithrombotic activity in Sprague-Dawley rat arteriovenous shunt model assessed as reduction of thrombus wet weight at 80 mg/kg, po qd for 5 consecutive days; type: functional; parameters: scale not given: the % may be the effect or the level left
In short: (§2)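 Male SD rats were dosed by gavage in saline daily for 5 days (n = 12/group). An A-V shunt linked the right carotid artery to the left jugular vein: a saline-filled 14 cm polyethylene tube holding 6 cm of four braided silk threads. After 15 min of flow, the threads were weighed wet, then dried 6 h at room temperature and reweighed, less the pre-experiment thread weight.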

Platelet [4] = test: Inhibition of adenosine diphosphate-induced platelet aggregation in rabbit platelet rich plasma at 0.1 mM by Born's turbidimetric method; type: functional; settings: Oryctolagus cuniculus; in short: as §1
Platelet [5] = test: Inhibition of arachidonic acid-induced platelet aggregation in rabbit platelet rich plasma at 0.1 mM by Born's turbidimetric method; type: functional; settings: Oryctolagus cuniculus; in short: as §1
Plasma = test: Anticoagulant activity in rabbit plasma assessed as length of activated partial thromboplastin time; type: functional, cell-free; settings: Oryctolagus cuniculus
Rattus norvegicus [6] = test: Antithrombotic activity in Sprague-Dawley rat arteriovenous shunt model assessed as reduction of thrombus dry weight at 80 mg/kg, po qd for 5 consecutive days; type: functional; parameters: scale not given: the % may be the effect or the level left; in short: as §2
Rattus norvegicus [7] = test: Anticerebral ischemic activity in Sprague-Dawley rat middle cerebral artery occlusion model assessed as reduction in neurological deficit score at 30 mg/kg, ig for 7 consecutive days by Longa's method; type: functional; parameters: scale not given: the % may be the effect or the level left; settings: route intragastric
In short: (§3)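 SD rats were dosed orally in normal saline for 7 days before ischemia (n = 12/group). They were anesthetized ip with 350 mg/kg chloral hydrate and given MCAO with a silicone-tipped 4-0 nylon suture for 2 h, then reperfusion. Occlusion was confirmed as >80% CBF drop by laser Doppler, with core temperature held at 37 °C. Deficits were scored blinded by modified Longa's method 24 h after reperfusion.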

Rattus norvegicus [8] = test: Anticerebral ischemic activity in Sprague-Dawley rat middle cerebral artery occlusion model assessed as reduction of water content in brain at 30 mg/kg, ig for 7 consecutive days; type: functional, organism-based; parameters: dose 30 mg/kg
In short: (§4)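 Rats given oral saline-vehicle pretreatment for 7 days underwent 2 h suture MCAO plus reperfusion. At 24 h the animals were decapitated and brains weighed wet, then dried at 105 °C for 24 h. Water % = (wet − dry)/wet × 100; n = 6/group.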

Rattus norvegicus [9] = test: Antithrombotic activity in Sprague-Dawley rat arteriovenous shunt model assessed as reduction of thrombus wet weight at 30 mg/kg, po qd for 5 consecutive days; type: functional; parameters: scale not given: the % may be the effect or the level left; in short: as §2
PC-12 [10] = test: Antioxidant activity in rat PC12 cells assessed as inhibition of hydroxyl radical-induced cytotoxicity at 10 uM treated for 2 hrs prior to H2O2/Fe+ challenge measured after 1 hr by MTT assay (reference value: 61.95%); type: functional; parameters: scale not given: the % may be the effect or the level left
Platelet [11] = test: Ratio of 3-nbutylphthalide to compound for arachidonic acid-induced platelet aggregation in rabbit platelet rich plasma at 0.1 mM; type: functional, Oryctolagus cuniculus
Rattus norvegicus [12] = test: Anticerebral ischemic activity in Sprague-Dawley rat middle cerebral artery occlusion model assessed as reduction of water content in brain at 90 mg/kg, ig for 7 consecutive days; type: functional, organism-based; parameters: dose 90 mg/kg; in short: as §4
Rattus norvegicus [13] = test: Antioxidant activity in Sprague-Dawley rat middle cerebral artery occlusion model assessed as decrease in malondialdehyde level in brain at 90 mg/kg, ig for 7 consecutive days; type: functional; parameters: scale not given: the % may be the effect or the level left; settings: route intragastric
In short: (§5)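 Rats pretreated orally in saline for 7 days underwent 2 h MCAO with reperfusion. At 24 h brains were removed, rinsed in cold 0.9% saline, blotted and stored at −70 °C. After protein quantification, GSH, SOD activity and MDA were measured with commercial kits; n = 12/group.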

Platelet [14] = test: Ratio of aspirin to compound for adenosine diphosphate-induced platelet aggregation in rabbit platelet rich plasma at 0.1 mM; type: functional, Oryctolagus cuniculus
Platelet [15] = test: Ratio of edaravone to compound for adenosine diphosphate-induced platelet aggregation in rabbit platelet rich plasma at 0.1 mM; type: functional, Oryctolagus cuniculus
Rattus norvegicus [16] = test: Antioxidant activity in Sprague-Dawley rat middle cerebral artery occlusion model assessed as increase in superoxide dismutase activity at 30 mg/kg, ig for 7 consecutive days; type: functional; settings: route intragastric; in short: as §5
Rattus norvegicus [17] = test: Antioxidant activity in Sprague-Dawley rat middle cerebral artery occlusion model assessed as increase in superoxide dismutase activity at 90 mg/kg, ig for 7 consecutive days; type: functional; settings: route intragastric; in short: as §5
Rattus norvegicus [18] = test: Antithrombotic activity in Sprague-Dawley rat arteriovenous shunt model assessed as reduction of thrombus dry weight at 90 mg/kg, po qd for 5 consecutive days; type: functional; parameters: scale not given: the % may be the effect or the level left; in short: as §2
Rattus norvegicus [19] = test: Anticerebral ischemic activity in Sprague-Dawley rat middle cerebral artery occlusion model assessed as reduction in neurological deficit score at 90 mg/kg, ig for 7 consecutive days by Longa's method; type: functional; parameters: scale not given: the % may be the effect or the level left; settings: route intragastric; in short: as §3
PC-12 [20] = test: Antioxidant activity in rat PC12 cells assessed as inhibition of hydrogen peroxide induced cytotoxicity at 10 uM treated for 2 hrs prior to H2O2 challenge measured after 1 hr by MTT assay (reference value: 52.45%); type: functional; parameters: scale not given: the % may be the effect or the level left
Platelet [21] = test: Ratio of 3-nbutylphthalide to compound for adenosine diphosphate-induced platelet aggregation in rabbit platelet rich plasma at 0.1 mM; type: functional, Oryctolagus cuniculus
Rattus norvegicus [22] = test: Antioxidant activity in Sprague-Dawley rat middle cerebral artery occlusion model assessed as decrease in malondialdehyde level in brain at 30 mg/kg, ig for 7 consecutive days; type: functional; parameters: scale not given: the % may be the effect or the level left; settings: route intragastric; in short: as §5
Rattus norvegicus [23] = test: Antioxidant activity in Sprague-Dawley rat middle cerebral artery occlusion model assessed as increase in glutathione level in brain at 90 mg/kg, ig for 7 consecutive days; type: functional; settings: route intragastric; in short: as §5
Rattus norvegicus [24] = test: Antithrombotic activity in Sprague-Dawley rat arteriovenous shunt model assessed as reduction of thrombus dry weight at 30 mg/kg, po qd for 5 consecutive days; type: functional; parameters: scale not given: the % may be the effect or the level left; in short: as §2
Rattus norvegicus [25] = test: Anticerebral ischemic activity in Sprague-Dawley rat middle cerebral artery occlusion model assessed as reduction in loss of hippocampal neurons at 90 mg/kg, ig for 7 consecutive days by hematoxylin-eosin staining; type: functional, organism-based; parameters: dose 90 mg/kg
In short: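 Rats dosed ig in saline for 7 days before 2 h MCAO/reperfusion. Brain tissue sections from the ischemic side were stained with hematoxylin–eosin and examined at ×200 for hippocampal neuron loss; n = 6/group.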

Rattus norvegicus [26] = test: Antithrombotic activity in Sprague-Dawley rat arteriovenous shunt model assessed as reduction of thrombus wet weight at 90 mg/kg, po qd for 5 consecutive days; type: functional; parameters: scale not given: the % may be the effect or the level left; in short: as §2
Rattus norvegicus [27] = test: Anticerebral ischemic activity in Sprague-Dawley rat middle cerebral artery occlusion model assessed as reduction in infarct size in brain at 30 mg/kg, ig for 7 consecutive days by TTC assay; type: functional; parameters: scale not given: the % may be the effect or the level left; settings: route intragastric
In short: (§6)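 SD rats, chloral hydrate 350 mg/kg ip anaesthesia; right MCA occluded 2 h by silicone-tipped 4-0 nylon filament via ECA into ICA (>80% CBF drop by laser Doppler, 37 ± 0.5 °C), then reperfusion. Dosed in normal saline orally daily 7 days before ischemia. At 24 h, 2-mm coronal slices stained 2% TTC 30 min 37 °C; infarct area as % of whole brain; n = 6.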

Rattus norvegicus [28] = test: Anticerebral ischemic activity in Sprague-Dawley rat middle cerebral artery occlusion model assessed as reduction in infarct size in brain at 90 mg/kg, ig for 7 consecutive days by TTC assay; type: functional; parameters: scale not given: the % may be the effect or the level left; settings: route intragastric; in short: as §6
Rattus norvegicus [29] = test: Anticerebral ischemic activity in Sprague-Dawley rat middle cerebral artery occlusion model assessed as reduction in infarct size in brain at 3 mg/kg, ig for 7 consecutive days by TTC assay; type: functional; parameters: scale not given: the % may be the effect or the level left; settings: route intragastric; in short: as §6
Rattus norvegicus [30] = test: Antithrombotic activity in Sprague-Dawley rat arteriovenous shunt model assessed as reduction of thrombus dry weight at 3 mg/kg, po qd for 5 consecutive days; type: functional; parameters: scale not given: the % may be the effect or the level left; in short: as §2
Rattus norvegicus [31] = test: Anticerebral ischemic activity in Sprague-Dawley rat middle cerebral artery occlusion model assessed as reduction in neurological deficit score at 3 mg/kg, ig for 7 consecutive days by Longa's method; type: functional; parameters: scale not given: the % may be the effect or the level left; settings: route intragastric; in short: as §3
Rattus norvegicus [32] = test: Antithrombotic activity in Sprague-Dawley rat arteriovenous shunt model assessed as reduction of thrombus wet weight at 3 mg/kg, po qd for 5 consecutive days; type: functional; parameters: scale not given: the % may be the effect or the level left; in short: as §2
Rattus norvegicus [33] = test: Anticerebral ischemic activity in Sprague-Dawley rat middle cerebral artery occlusion model assessed as reduction of water content in brain at 3 mg/kg, ig for 7 consecutive days; type: functional, organism-based; parameters: dose 3 mg/kg; in short: as §4
Rattus norvegicus [34] = test: Antioxidant activity in Sprague-Dawley rat middle cerebral artery occlusion model assessed as decrease in malondialdehyde level in brain at 3 mg/kg, ig for 7 consecutive days; type: functional; parameters: scale not given: the % may be the effect or the level left; settings: route intragastric; in short: as §5
Rattus norvegicus [35] = test: Antioxidant activity in Sprague-Dawley rat middle cerebral artery occlusion model assessed as increase in glutathione level in brain at 3 mg/kg, ig for 7 consecutive days; type: functional; settings: route intragastric; in short: as §5
Rattus norvegicus [36] = test: Antioxidant activity in Sprague-Dawley rat middle cerebral artery occlusion model assessed as increase in superoxide dismutase activity at 3 mg/kg, ig for 7 consecutive days; type: functional; settings: route intragastric; in short: as §5

SMILES: CC(C)CCC1SC(=O)c2ccccc21 (racemic)
- IC50 (Platelet [1]): > 1000 µM
- IC50 (Platelet [2]): > 1000 µM

SMILES: CC(=O)Oc1ccccc1C(=O)O [ASPIRIN]
- Activity (Rattus norvegicus [3]): 33.45%
- IC50 (Platelet [1]): 150 µM
- inhibition at 100 µM (Platelet [4]): 10.8%
- inhibition at 100 µM (Platelet [5]): 37.2%
- IC50 (Platelet [2]): 880 µM
- Activity (Plasma): inactive
- Activity (Rattus norvegicus [6]): 34.19%

SMILES: CCCCCC1SC(=O)c2ccccc21 (racemic)
- Activity (Rattus norvegicus [7]): 25.09%
- Activity (Rattus norvegicus [8]): inactive
- Activity (Rattus norvegicus [9]): 27.35%
- IC50 (Platelet [1]): 210 µM
- Activity (PC-12 [10]): 86.08%
- Ratio (Platelet [11]): 2.02
- Activity (Rattus norvegicus [12]): Active
- Activity (Rattus norvegicus [13]): 40.9%
- Ratio (Platelet [14]): 1.45
- Ratio (Platelet [15]): 1.36
- inhibition at 100 µM (Platelet [4]): 15.6%
- Activity (Rattus norvegicus [16]): 25.87%
- Activity (Rattus norvegicus [17]): 39.77%
- inhibition at 100 µM (Platelet [5]): 35.2%
- Activity (Rattus norvegicus [18]): 43.33%
- IC50 (Platelet [2]): 420 µM
- Activity (Plasma): inactive
- Activity (Rattus norvegicus [19]): 37.45%
- Activity (PC-12 [20]): 77.23%
- Ratio (Platelet [21]): 1.65
- Activity (Rattus norvegicus [22]): 23.66%
- Activity (Rattus norvegicus [23]): 82.67%
- Activity (Rattus norvegicus [24]): 32.85%
- Activity (Rattus norvegicus [25]): Active
- Activity (Rattus norvegicus [26]): 39.7%
- Activity (Rattus norvegicus [27]): 35.5%
- Activity (Rattus norvegicus [28]): 59.62%

SMILES: CC1=NN(c2ccccc2)C(=O)C1 [EDARAVONE]
- Activity (Rattus norvegicus [29]): 37.31%
- IC50 (Platelet [1]): 250 µM
- Activity (PC-12 [10]): 83.3%
- Activity (Rattus norvegicus [30]): 30.08%
- Activity (Rattus norvegicus [31]): 34.46%
- Activity (Rattus norvegicus [32]): 36.14%
- Activity (Rattus norvegicus [33]): Active
- inhibition at 100 µM (Platelet [4]): 11.5%
- inhibition at 100 µM (Platelet [5]): 36.1%
- IC50 (Platelet [2]): 850 µM
- Activity (Plasma): inactive
- Activity (Rattus norvegicus [34]): 28.52%
- Activity (PC-12 [20]): 78.05%
- Activity (Rattus norvegicus [35]): 58.33%
- Activity (Rattus norvegicus [36]): 34.2%

SMILES: CCCCCCC1SC(=O)c2ccccc21 (racemic)
- IC50 (Platelet [1]): 830 µM
- IC50 (Platelet [2]): 800 µM

SMILES: CCC1SC(=O)c2ccccc21 (racemic)
- IC50 (Platelet [1]): > 1000 µM
- IC50 (Platelet [2]): > 1000 µM
